# From ChEMBL document CHEMBL3351398, “Discovery of a Potent and Selective DGAT1 Inhibitor with a Piperidinyl-oxy-cyclohexanecarboxylic Acid Moiety” (ACS Med Chem Lett, 2014)
# Calls of active or inactive are those of the source. The calls are words filed in the database; no cut-off is given here.
# What was measured:
# [1] = molecular target: T1, Diacylglycerol O-acyltransferase 1 (Mus musculus, UniProt Q9Z2A7); assay: Inhibition of mouse DGAT1
# T1 sequence (Q9Z2A7 whole entry): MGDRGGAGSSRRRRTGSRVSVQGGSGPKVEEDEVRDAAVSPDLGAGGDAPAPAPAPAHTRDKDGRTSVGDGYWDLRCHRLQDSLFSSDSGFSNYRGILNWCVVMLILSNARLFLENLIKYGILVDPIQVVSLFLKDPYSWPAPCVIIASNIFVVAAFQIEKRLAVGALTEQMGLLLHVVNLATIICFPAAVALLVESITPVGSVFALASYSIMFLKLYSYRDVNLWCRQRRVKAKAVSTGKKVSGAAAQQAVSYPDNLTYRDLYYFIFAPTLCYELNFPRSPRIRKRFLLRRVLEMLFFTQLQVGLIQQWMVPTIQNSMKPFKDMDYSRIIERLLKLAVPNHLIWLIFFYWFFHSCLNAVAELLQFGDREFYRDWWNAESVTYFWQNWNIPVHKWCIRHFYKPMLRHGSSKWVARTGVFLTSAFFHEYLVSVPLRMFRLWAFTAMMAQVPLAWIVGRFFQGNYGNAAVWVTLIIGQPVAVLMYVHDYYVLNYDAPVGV
# [2] = tested on: Mus musculus; assay: Inhibition of plasma triglyceride accumulation in mouse at 10 mg/kg, po dosed 2 hrs before lipid challenge and measured at 18 hrs by lipid tolerance test; format: functional
# Outline: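 Mouse lipid tolerance test measuring plasma triglyceride excursion. Dosing was 10 mpk oral, with triglyceride reduction read at 18 h.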
# [3] = molecular target: T2, Sterol O-acyltransferase 1 (Homo sapiens) (UniProt P35610); assay: Inhibition of human ACAT1 at 10 uM
# T2 sequence (whole entry): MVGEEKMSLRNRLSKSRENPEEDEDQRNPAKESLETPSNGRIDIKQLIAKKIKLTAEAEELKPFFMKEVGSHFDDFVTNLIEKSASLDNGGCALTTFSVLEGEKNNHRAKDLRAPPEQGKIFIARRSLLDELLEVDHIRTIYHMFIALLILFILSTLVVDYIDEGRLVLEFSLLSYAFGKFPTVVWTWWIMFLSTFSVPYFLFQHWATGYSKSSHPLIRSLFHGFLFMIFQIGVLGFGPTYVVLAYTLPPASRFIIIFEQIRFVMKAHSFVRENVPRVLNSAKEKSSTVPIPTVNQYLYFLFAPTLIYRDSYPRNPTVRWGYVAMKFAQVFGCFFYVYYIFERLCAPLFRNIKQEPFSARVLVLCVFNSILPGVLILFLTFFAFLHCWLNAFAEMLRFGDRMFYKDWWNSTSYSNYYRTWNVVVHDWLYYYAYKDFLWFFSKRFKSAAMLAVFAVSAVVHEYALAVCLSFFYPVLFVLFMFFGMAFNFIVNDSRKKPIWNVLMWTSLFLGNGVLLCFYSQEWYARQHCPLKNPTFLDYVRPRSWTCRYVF
# Outline: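 Human ACAT1 inhibition was tested at a single concentration of 10 μM. The value is reported as percent inhibition.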
# [4] = molecular target: T3, Diacylglycerol O-acyltransferase 1 (Homo sapiens, UniProt O75907); assay: Inhibition of human DGAT1
# T3 sequence (O75907 whole entry): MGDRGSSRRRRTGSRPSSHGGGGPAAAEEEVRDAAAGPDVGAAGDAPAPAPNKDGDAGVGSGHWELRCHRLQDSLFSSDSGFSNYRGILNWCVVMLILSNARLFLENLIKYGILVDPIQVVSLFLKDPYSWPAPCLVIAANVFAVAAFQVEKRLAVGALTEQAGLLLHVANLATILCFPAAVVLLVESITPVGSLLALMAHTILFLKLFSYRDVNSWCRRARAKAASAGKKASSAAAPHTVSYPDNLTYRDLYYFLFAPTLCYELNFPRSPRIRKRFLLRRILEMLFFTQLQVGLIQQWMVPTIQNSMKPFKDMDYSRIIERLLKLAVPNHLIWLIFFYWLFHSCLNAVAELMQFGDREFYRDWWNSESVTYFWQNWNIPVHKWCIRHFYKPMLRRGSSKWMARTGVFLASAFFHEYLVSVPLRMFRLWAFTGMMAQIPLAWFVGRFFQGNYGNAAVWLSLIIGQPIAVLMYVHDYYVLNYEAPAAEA
# [5] = molecular target: T4, Sterol O-acyltransferase 1 (Homo sapiens, UniProt P35610); assay: Inhibition of human ACAT1
# T4 sequence (P35610 whole entry): T2 sequence (whole entry)
# [6] = molecular target: Voltage-gated inwardly rectifying potassium channel KCNH2 (Homo sapiens, UniProt Q12809); assay: Displacement of radiolabeled MK499 from human ERG
# Sequence of Voltage-gated inwardly rectifying potassium channel KCNH2 (Q12809 whole entry): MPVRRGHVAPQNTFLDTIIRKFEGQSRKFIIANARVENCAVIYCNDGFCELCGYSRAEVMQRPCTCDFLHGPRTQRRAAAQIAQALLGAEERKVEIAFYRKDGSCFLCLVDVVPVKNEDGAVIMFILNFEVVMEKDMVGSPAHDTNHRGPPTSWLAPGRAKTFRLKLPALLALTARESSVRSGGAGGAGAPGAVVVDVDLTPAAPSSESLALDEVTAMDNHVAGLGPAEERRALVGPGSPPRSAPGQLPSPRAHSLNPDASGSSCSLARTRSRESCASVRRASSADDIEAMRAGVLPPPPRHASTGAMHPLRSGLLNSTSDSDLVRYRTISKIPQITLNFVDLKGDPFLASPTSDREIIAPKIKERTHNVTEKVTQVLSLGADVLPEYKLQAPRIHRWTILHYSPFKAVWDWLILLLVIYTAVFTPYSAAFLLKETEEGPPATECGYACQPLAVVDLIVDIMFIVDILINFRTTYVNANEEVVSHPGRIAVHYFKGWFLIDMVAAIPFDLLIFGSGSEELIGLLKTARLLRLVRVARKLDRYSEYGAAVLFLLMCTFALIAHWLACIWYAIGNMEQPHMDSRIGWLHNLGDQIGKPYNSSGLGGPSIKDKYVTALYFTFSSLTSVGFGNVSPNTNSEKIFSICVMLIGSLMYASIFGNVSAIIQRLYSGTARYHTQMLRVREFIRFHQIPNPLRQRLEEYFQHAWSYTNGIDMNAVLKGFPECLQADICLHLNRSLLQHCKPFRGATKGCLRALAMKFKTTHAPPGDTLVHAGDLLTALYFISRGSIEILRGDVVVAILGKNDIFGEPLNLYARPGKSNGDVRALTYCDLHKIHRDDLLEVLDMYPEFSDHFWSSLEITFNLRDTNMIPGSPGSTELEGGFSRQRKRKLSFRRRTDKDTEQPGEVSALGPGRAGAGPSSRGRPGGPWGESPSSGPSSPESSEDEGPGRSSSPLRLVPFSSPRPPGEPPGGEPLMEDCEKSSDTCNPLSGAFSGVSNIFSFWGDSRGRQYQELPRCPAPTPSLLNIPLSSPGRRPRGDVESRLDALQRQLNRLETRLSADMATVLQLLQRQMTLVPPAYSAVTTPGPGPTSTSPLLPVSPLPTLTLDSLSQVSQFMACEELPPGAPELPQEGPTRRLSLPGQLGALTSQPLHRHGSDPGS
# Outline: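 hERG off-target activity was measured in a competitive binding assay against radiolabeled MK-499. The value is reported as Ki.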
# [7] = organism: Homo sapiens; assay: Selectivity index, ratio of Ki for human A2A receptor to KI IC50 for human DGAT1
# [8] = molecular target: Adenosine receptor A2a (Homo sapiens, UniProt P29274); assay: Binding affinity to human A2A receptor
# Sequence of Adenosine receptor A2a (P29274 whole entry): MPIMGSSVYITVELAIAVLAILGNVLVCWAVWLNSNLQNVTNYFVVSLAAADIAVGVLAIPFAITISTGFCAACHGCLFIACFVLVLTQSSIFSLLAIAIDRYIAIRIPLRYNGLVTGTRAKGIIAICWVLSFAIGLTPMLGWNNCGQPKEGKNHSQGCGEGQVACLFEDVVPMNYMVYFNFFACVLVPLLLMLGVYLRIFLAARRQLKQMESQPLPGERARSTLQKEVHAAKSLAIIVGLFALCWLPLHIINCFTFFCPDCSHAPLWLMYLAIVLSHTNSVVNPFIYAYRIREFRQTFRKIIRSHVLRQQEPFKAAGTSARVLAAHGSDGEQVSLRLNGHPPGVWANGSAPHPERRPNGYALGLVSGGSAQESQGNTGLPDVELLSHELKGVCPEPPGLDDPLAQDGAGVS
# Outline: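 Recombinant human A2A receptor was tested in an in-house radioligand competition binding assay. The value is reported as Ki.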
# [9] = Solubility in PBS buffer at pH 2; format: physicochemical
# Outline: (§1)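 High-throughput solubility test in PBS buffer at pH 2 and at pH 7. Free form and salt forms (TFA, formate, ammonium) were tested separately.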
# [10] = Solubility in PBS buffer at pH 7; format: physicochemical; outline: as §1
# [11] = tested on: Homo sapiens; assay: Reduction in fasting triglyceride levels in familial chylomicronemia syndrome patient at 20 mg dosed daily; format: functional
# [12] = tested on: Rattus norvegicus; assay: Inhibition of plasma triglyceride accumulation in Sprague-Dawley rat at 10 mg/kg, po dosed 2 hrs before lipid challenge and measured at 18 hrs by lipid tolerance test; format: functional
# [13] = tested on: Mus musculus; assay: Reduction in cumulative body weight gain in wild type mouse at 10 mg/kg, po dosed daily for 6 days measured starting from day 3; format: functional, organism-based; parameters: dose 10 mg/kg
# Outline: (§2)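 Wild-type and DGAT1 knockout mice were dosed daily at 10 mpk for six days. Cumulative body weight gain and food intake were compared with vehicle-treated groups.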
# [14] = tested on: Mus musculus; assay: Reduction in food intake in wild type mouse at 10 mg/kg, po dosed daily for 6 days measured starting from day 3; format: functional, organism-based; parameters: dose 10 mg/kg
# Outline: (§3)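 Wild-type and DGAT1 knockout mice were dosed daily at 10 mpk for six days. Cumulative body weight gain and food intake were compared with vehicle-treated groups of the same genotype.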
# [15] = tested on: Mus musculus; assay: Reduction in food intake in DGAT1 knockout mouse at 10 mg/kg, po dosed daily for 6 days; format: functional, organism-based; parameters: dose 10 mg/kg; outline: as §3
# [16] = tested on: Mus musculus; assay: Reduction in cumulative body weight gain in DGAT1 knockout mouse at 10 mg/kg, po dosed daily for 6 days; format: functional, organism-based; parameters: dose 10 mg/kg; outline: as §2
IC50 [1],inhibition [3],IC50 [4],IC50 [5],Selectivity ratio [7],Ki [8],SMILES,inhibition in vivo at 10 mg/kg [2],Ki [6],further results
0.029 µM,4%,0.0029 µM,> 10 µM,> 1000,3.5 µM,O=C(O)[C@H]1CC[C@H](OC2CCN(c3ccc(-c4nc5cc(Cl)ccc5[nH]4)cn3)CC2)CC1,75%,4 µM,–
0.11 µM,5%,–,> 10 µM,–,9.7 µM,O=C(O)[C@H]1CC[C@H](OC2CCN(c3ccc(-c4nc5cc(F)ccc5[nH]4)cn3)CC2)CC1,–,> 60 µM,–
0.008 µM,22%,0.0025 µM,> 10 µM,> 1000,8 µM,O=C(O)[C@H]1CC[C@@H](OC2CCN(c3ccc(-c4nc5cc(C(F)(F)F)ccc5[nH]4)cn3)CC2)CC1,75%,7 µM,–

# The next lines start with the molecule.
SMILES,IC50 [1],inhibition [3],IC50 [4],IC50 [5],Selectivity ratio [7],Ki [8],inhibition in vivo at 10 mg/kg [2],Ki [6],further results
O=C(O)C(F)(F)F.O=C(O)[C@H]1CC[C@H](OC2CCN(c3ccc(-c4nc5cc(C(F)(F)F)ccc5[nH]4)cn3)CC2)CC1,–,–,–,–,–,–,–,–,solubility [9]: 130 µM; solubility [10]: 151 µM
O=C(O)C[C@H]1CC[C@H](c2ccc(-c3ccc(Nc4ccc(C(F)(F)F)nc4)cn3)cc2)CC1 [PRADIGASTAT],–,–,–,–,–,–,–,–,inhibition (INH) [11]: 40%
O=C(O)[C@H]1CC[C@@H](OC2CCN(c3ccc(-c4nc5cc(F)ccc5[nH]4)cn3)CC2)CC1,0.026 µM,-2%,0.0058 µM,> 10 µM,> 1000,> 10 µM,55%,11 µM,–
CC1(C)Oc2ncnc(N)c2N=C1c1ccc([C@H]2CC[C@H](CC(=O)O)CC2)cc1,–,–,–,–,–,–,–,–,inhibition in vivo at 10 mg/kg [12]: 100%
O=C(O)[C@H]1CC[C@H](OC2CCN(c3ccc(-c4nc5cc(C(F)(F)F)ccc5[nH]4)cn3)CC2)CC1,–,23%,–,–,> 1000,–,–,–,Activity [13]: Active; Activity [14]: Active; Activity [15]: inactive; Activity [16]: inactive
O=C(O)[C@H]1CC[C@@H](OC2CCN(c3ccc(-c4nc5cc(Cl)ccc5[nH]4)cn3)CC2)CC1,0.011 µM,13%,0.0022 µM,> 10 µM,–,–,52%,15 µM,–
